This is an account of results in PMC4310626 (Biochemistry, 2014).

Test [1] has as its target T1, E. coli NDH-1 wild-type (Escherichia coli, UniProt P0AFD4+P33599). Description: Inhibition of dNADH oxidase activity in membrane vesicles, wild-type. The class given is biochemical. Put shortly:
(§1)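 Inverted membrane vesicles came from chromosomal NuoD-segment mutant or wild-type E. coli, grown overnight at 37 °C in Terrific Broth and disrupted by sonication and French press. The assay used 80 μg protein/mL in 10 mM potassium phosphate (pH 7.0) with 1 mM EDTA, no KCN and no added acceptor, at 30 °C. After 1 min preincubation with test compound, 150 μM dNADH was added. A340 was followed (ε 6.22 mM⁻¹ cm⁻¹), and IC50 was taken as the concentration giving 50% inhibition.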

Test [2] deals with E. coli NDH-1 NuoD mutant H224R (Escherichia coli, UniProt P0AFD4+P33599, H224R). Description: Inhibition of dNADH oxidase activity, NuoD mutant H224R. The class given is biochemical. Particulars: read-out: app IC50, 50% inhibition of the dNADH oxidase activity.
Test [3] addresses E. coli NDH-1 NuoD mutant G225A (Escherichia coli, UniProt P0AFD4+P33599, G225A). As to the kind of experiment: Inhibition of dNADH oxidase activity, NuoD mutant G225A. The test is classed as biochemical. Put shortly: as §1
In test [4] the target is E. coli NDH-1 NuoD mutant Y273F (Escherichia coli, UniProt P0AFD4+P33599, Y273F). Description: Inhibition of dNADH oxidase activity, NuoD mutant Y273F. The class given is biochemical. The procedure, abridged: as §1
Test [5] deals with E. coli NDH-1 NuoD mutant H315R (Escherichia coli, UniProt P0AFD4+P33599, H315R). As to the kind of experiment: Inhibition of dNADH oxidase activity, NuoD mutant H315R. The class given is biochemical. The procedure, abridged: as §1
Test [6] has as its target E. coli NDH-1 NuoD mutant D325A (Escherichia coli, UniProt P0AFD4+P33599, D325A). As to the kind of experiment: Inhibition of dNADH oxidase activity, NuoD mutant D325A. The test is classed as biochemical. The procedure, abridged: as §1
Test [7] concerns the target E. coli NDH-1 NuoH mutant E36D (Escherichia coli, UniProt P0AFC7+P0AFD4+P33599, E36D). As to the kind of experiment: Inhibition of dNADH oxidase activity, NuoH mutant E36D. The test is classed as biochemical.
In test [8] the target is E. coli NDH-1 NuoH mutant D63E (Escherichia coli, UniProt P0AFC7+P0AFD4+P33599, D63E). Description: Inhibition of dNADH oxidase activity, NuoH mutant D63E. The test is classed as biochemical.
Test [9] addresses E. coli NDH-1, other NuoD mutants (Escherichia coli, UniProt P0AFD4+P33599). As to the kind of experiment: Inhibition of dNADH oxidase activity, other NuoD mutants. The test is classed as biochemical. Particulars: read-out: IC50 values; all other NuoD mutants (other than G225A, Y273F). Put shortly: as §1
Test [10] deals with E. coli NDH-1 NuoD mutant R228A (Escherichia coli, UniProt P0AFD4+P33599, R228A). As to the kind of experiment: Inhibition of dNADH oxidase activity, NuoD mutant R228A. The class given is biochemical. Particulars: app IC50, 50% inhibition of the dNADH oxidase activity. Put shortly: as §1
The target of test [11] is E. coli NDH-1 NuoD mutant R228K (Escherichia coli, UniProt P0AFD4+P33599, R228K). Description: Inhibition of dNADH oxidase activity, NuoD mutant R228K. The test is classed as biochemical. Particulars: app IC50, 50% inhibition of the dNADH oxidase activity. The procedure, abridged: as §1
Test [12] concerns the target E. coli NDH-1 NuoD mutant G235A (Escherichia coli, UniProt P0AFD4+P33599, G235A). As to the kind of experiment: Inhibition of dNADH oxidase activity, NuoD mutant G235A. The class given is biochemical. The procedure, abridged:
as §1

In test [13] the target is E. coli NDH-1 NuoD mutant G235V (Escherichia coli, UniProt P0AFD4+P33599, G235V). As to the kind of experiment: Inhibition of dNADH oxidase activity, NuoD mutant G235V. The class given is biochemical. Put shortly:
as §1

Test [14] addresses E. coli NDH-1 NuoD mutant E236A (Escherichia coli, UniProt P0AFD4+P33599, E236A). Description: Inhibition of dNADH oxidase activity, NuoD mutant E236A. The class given is biochemical. Put shortly:
as §1

In test [15] the target is E. coli NDH-1 NuoD mutant E236D (Escherichia coli, UniProt P0AFD4+P33599, E236D). Description: Inhibition of dNADH oxidase activity, NuoD mutant E236D. The class given is biochemical. Put shortly: as §1
The target in test [16] is E. coli NDH-1 NuoD mutant G251A (Escherichia coli, UniProt P0AFD4+P33599, G251A). As to the kind of experiment: Inhibition of dNADH oxidase activity, NuoD mutant G251A. The test is classed as biochemical. The procedure, abridged: as §1
Test [17] has as its target E. coli NDH-1 NuoD mutant G251V (Escherichia coli, UniProt P0AFD4+P33599, G251V). As to the kind of experiment: Inhibition of dNADH oxidase activity, NuoD mutant G251V. The class given is biochemical. Particulars: app IC50, 50% inhibition of the dNADH oxidase activity. The procedure, abridged:
as §1

Test [18] has as its target E. coli NDH-1 NuoD mutant R270K (Escherichia coli, UniProt P0AFD4+P33599, R270K). As to the kind of experiment: Inhibition of dNADH oxidase activity, NuoD mutant R270K. The class given is biochemical. Particulars: app IC50, 50% inhibition of the dNADH oxidase activity. The procedure, abridged:
as §1

The target of test [19] is E. coli NDH-1 NuoD mutant R298A (Escherichia coli, UniProt P0AFD4+P33599, R298A). Description: Inhibition of dNADH oxidase activity, NuoD mutant R298A. The test is classed as biochemical. Particulars: app IC50, 50% inhibition of the dNADH oxidase activity. The procedure, abridged: as §1
The target in test [20] is E. coli NDH-1 NuoD mutant R298K (Escherichia coli, UniProt P0AFD4+P33599, R298K). As to the kind of experiment: Inhibition of dNADH oxidase activity, NuoD mutant R298K. The class given is biochemical. Put shortly: as §1
Test [21] concerns the target E. coli NDH-1 NuoD mutant E308D (Escherichia coli, UniProt P0AFD4+P33599, E308D). As to the kind of experiment: Inhibition of dNADH oxidase activity, NuoD mutant E308D. Particulars: app IC50, 50% inhibition of the dNADH oxidase activity. The test is classed as biochemical. Put shortly: as §1
Test [22] has as its target E. coli NDH-1 NuoD mutant R311K (Escherichia coli, UniProt P0AFD4+P33599, R311K). Description: Inhibition of dNADH oxidase activity, NuoD mutant R311K. The test is classed as biochemical. Put shortly: as §1
Test [23] has as its target E. coli NDH-1 NuoD mutant H315A (Escherichia coli, UniProt P0AFD4+P33599, H315A). Description: Inhibition of dNADH oxidase activity, NuoD mutant H315A. The class given is biochemical. The procedure, abridged:
as §1

Test [24] deals with E. coli NDH-1 NuoD mutant D325E (Escherichia coli, UniProt P0AFD4+P33599, D325E). Description: Inhibition of dNADH oxidase activity, NuoD mutant D325E. The class given is biochemical. The procedure, abridged: as §1
Test [25] addresses E. coli NDH-1 NuoD mutant H355A (Escherichia coli, UniProt P0AFD4+P33599, H355A). As to the kind of experiment: Inhibition of dNADH oxidase activity, NuoD mutant H355A. The test is classed as biochemical. The procedure, abridged:
as §1

For test [26], the target named is E. coli NDH-1 NuoH mutant Q44A (Escherichia coli, UniProt P0AFC7+P0AFD4+P33599, Q44A). As to the kind of experiment: Inhibition of dNADH oxidase activity, NuoH mutant Q44A. The test is classed as biochemical.
The target in test [27] is E. coli NDH-1 NuoH mutant P49A (Escherichia coli, UniProt P0AFC7+P0AFD4+P33599, P49A). Description: Inhibition of dNADH oxidase activity, NuoH mutant P49A. The test is classed as biochemical.
In test [28] the target is E. coli NDH-1 NuoH mutant E71A (Escherichia coli, UniProt P0AFC7+P0AFD4+P33599, E71A). Description: Inhibition of dNADH oxidase activity, NuoH mutant E71A. The class given is biochemical. Particulars: app IC50, 50% inhibition of the dNADH oxidase activity.
Test [29] deals with E. coli NDH-1 NuoH mutant E157K (Escherichia coli, UniProt P0AFC7+P0AFD4+P33599, E157K). As to the kind of experiment: Inhibition of dNADH oxidase activity, NuoH mutant E157K. The class given is biochemical.
Test [30] has as its target E. coli NDH-1 NuoH mutant E216A (Escherichia coli, UniProt P0AFC7+P0AFD4+P33599, E216A). As to the kind of experiment: Inhibition of dNADH oxidase activity, NuoH mutant E216A. The class given is biochemical.
The target of test [31] is E. coli NDH-1 NuoH mutant K303A (Escherichia coli, UniProt P0AFC7+P0AFD4+P33599, K303A). As to the kind of experiment: Inhibition of dNADH oxidase activity, NuoH mutant K303A. The test is classed as biochemical.
Test [32] deals with T1, E. coli NDH-1 wild-type. Particulars: read-out: IC50 value, ref [16],[55]; cited from earlier work.

Where two headings read alike, the source gives them in different places.

T1 sequence (P33599 whole entry): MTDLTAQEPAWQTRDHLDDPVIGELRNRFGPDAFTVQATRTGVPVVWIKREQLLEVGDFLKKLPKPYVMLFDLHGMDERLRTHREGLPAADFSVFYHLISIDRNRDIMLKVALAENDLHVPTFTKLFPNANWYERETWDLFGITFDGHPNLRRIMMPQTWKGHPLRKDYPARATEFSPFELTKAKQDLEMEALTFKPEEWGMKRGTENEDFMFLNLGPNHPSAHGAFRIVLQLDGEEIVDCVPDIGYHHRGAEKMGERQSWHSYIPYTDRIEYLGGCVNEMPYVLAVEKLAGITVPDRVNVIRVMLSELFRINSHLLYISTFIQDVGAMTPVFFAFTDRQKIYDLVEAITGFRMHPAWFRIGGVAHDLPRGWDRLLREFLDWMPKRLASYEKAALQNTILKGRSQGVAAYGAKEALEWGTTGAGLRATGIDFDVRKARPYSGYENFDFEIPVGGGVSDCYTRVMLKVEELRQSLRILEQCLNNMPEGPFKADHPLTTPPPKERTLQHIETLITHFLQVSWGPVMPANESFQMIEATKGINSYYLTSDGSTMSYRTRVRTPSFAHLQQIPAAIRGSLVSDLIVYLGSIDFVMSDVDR
T1 sequence (P0AFD4 whole entry): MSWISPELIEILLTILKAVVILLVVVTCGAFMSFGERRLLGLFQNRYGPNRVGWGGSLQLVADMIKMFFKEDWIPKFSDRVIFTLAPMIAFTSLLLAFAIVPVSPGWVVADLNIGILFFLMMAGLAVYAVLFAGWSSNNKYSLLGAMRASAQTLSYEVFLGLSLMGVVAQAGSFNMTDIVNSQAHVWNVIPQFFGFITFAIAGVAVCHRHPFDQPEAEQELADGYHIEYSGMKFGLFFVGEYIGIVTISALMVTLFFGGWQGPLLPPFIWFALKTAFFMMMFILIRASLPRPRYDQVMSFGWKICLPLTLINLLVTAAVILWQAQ
T1 sequence (P0AFC7 whole entry partner): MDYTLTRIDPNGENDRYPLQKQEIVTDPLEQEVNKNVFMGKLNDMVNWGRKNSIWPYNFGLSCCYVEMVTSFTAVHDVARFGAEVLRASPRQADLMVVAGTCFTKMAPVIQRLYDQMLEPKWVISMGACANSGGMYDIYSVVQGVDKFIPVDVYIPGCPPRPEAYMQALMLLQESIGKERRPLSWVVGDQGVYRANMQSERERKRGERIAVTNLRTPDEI
Chain of E. coli NDH-1 NuoD mutant Y273F (P33599 whole entry Y273F): as the sequence (P33599 whole entry) above, with Y273F counted along it
Chain of E. coli NDH-1 NuoD mutant Y273F (P0AFD4 whole entry): as the sequence (P0AFD4 whole entry) above
Chain of E. coli NDH-1 NuoD mutant Y273F (P0AFC7 whole entry partner): as the sequence (P0AFC7 whole entry partner) above
Chain of E. coli NDH-1 NuoD mutant H315R (P33599 whole entry H315R): as the sequence (P33599 whole entry) above, with H315R counted along it
Chain of E. coli NDH-1 NuoD mutant H315R (P0AFD4 whole entry): as the sequence (P0AFD4 whole entry) above
Chain of E. coli NDH-1 NuoD mutant H315R (P0AFC7 whole entry partner): as the sequence (P0AFC7 whole entry partner) above
Chain of E. coli NDH-1 NuoD mutant G225A (P33599 whole entry G225A): as the sequence (P33599 whole entry) above, with G225A counted along it
Chain of E. coli NDH-1 NuoD mutant G225A (P0AFD4 whole entry): as the sequence (P0AFD4 whole entry) above
Chain of E. coli NDH-1 NuoD mutant G225A (P0AFC7 whole entry partner): as the sequence (P0AFC7 whole entry partner) above

Take `[N-]=[N+]=Nc1ccc2ncnc(NCCc3ccc(I)cc3)c2c1` [AzQ, 6-azido-4-(4-iodophenetylamino) quinazoline]: the IC50 on E. coli NDH-1 wild-type [1] (read-out: app IC50, 50% inhibition of the dNADH oxidase activity, WT, NuoD series (Table 3)) turned out to be 1080 nM; on E. coli NDH-1 wild-type [1] (read-out: app IC50, 50% inhibition of the dNADH oxidase activity, WT, NuoH series (Table 4)), 1080 nM; in test [2], 1130 nM; in [4] (read-out: app IC50, 50% inhibition of the dNADH oxidase activity, NuoD mutant Y273F) it was 2530 nM; in test [5] (read-out: app IC50, 50% inhibition of the dNADH oxidase activity, NuoD mutant H315R), 903 nM; in [6] (read-out: app IC50, 50% inhibition of the dNADH oxidase activity, NuoD mutant D325A), 1140 nM. For the same molecule, the IC50 in test [9] was 1000 nM. The figures for the “increase in the IC50 value” in [3] (NuoD mutant G225A versus wild-type) and in test [4] (NuoD mutant Y273F versus wild-type) were about 3 fold and about 2.5 fold, respectively. For the same molecule, the “decrease in the IC50 value” in test [7] (NuoH mutant E36D versus wild-type) and in test [8] (NuoH mutant D63E versus wild-type) was 3–4 fold in each case.

For the molecule `CCCCCCCCCCCC[C@H](O)[C@H]1CC[C@H]([C@H]2CC[C@H]([C@H](O)CCCCCCCC[C@@H](O)CC3=C[C@H](C)OC3=O)O2)O1` [squamotacin], the IC50 against E. coli NDH-1 wild-type [1] was found to be 10 nM; in test [3], 5 nM; in test [10], 2 nM; in test [11], 3 nM; in [12], 4 nM; in [13] it was 6 nM. Further, the IC50 in test [14] is 5 nM; in [15] it was 7 nM; in test [16] it was 4 nM; in [17] it was 2 nM; in test [18], 2 nM; in [4], 9 nM. The IC50 came out at 2 nM in test [19]; 4 nM in [20]; 2 nM in test [21]; 4 nM in [22]; 10 nM in [23]; 4 nM in test [5]. Also, the IC50 is 11 nM in test [6]; 5 nM in test [24]; 5 nM in test [25]; 3 nM in test [7] (app IC50, 50% inhibition of the dNADH oxidase activity, NuoH mutant E36D); 5 nM in test [26]; 5 nM in [27]. The IC50 is 4 nM in test [8] (app IC50, 50% inhibition of the dNADH oxidase activity, NuoH mutant D63E); 3 nM in test [28]; 6 nM in test [29]; 8 nM in [30]; 10 nM in [31]; 2 to 10 nM on E. coli NDH-1 wild-type [32].
